Here are results for one compound from ChEMBL document CHEMBL4725355, “Design, Synthesis, and Preclinical Evaluation of 3-Methyl-6-(5-thiophenyl)-1,3-dihydro-imidazo[4,5-b]pyridin-2-ones as Selective GluN2B Negative Allosteric Modulators for the Treatment of Mood Disorders” (J Med Chem, 2020).

As a reminder, the Tmax is the time from dosing to the highest level. Usually Ki stands for the dissociation constant of the complex between target and ligand, obtained from inhibition or displacement. A higher Ki goes with a looser hold on the target. As a reminder, the AUC(0-inf) is total exposure, with the tail of the curve extrapolated. For orientation: Cmax means the peak of the concentration-time curve. Broadly, the half-life is the time in which the quantity being followed falls by half. Low values mean fast loss, high ones slow loss. Usually AUC(0-t) stands for the area under the concentration-time curve up to a stated or last time point. A high value points to more exposure. By IC50 is commonly meant the midpoint of a concentration-inhibition curve. The low end stands for inhibition by little substance, the high end for a need for much substance. A word on the solubility: it is the concentration that dissolves in the medium under given conditions.

Each structure is given as a SMILES string.

A short description of data set [1]: Tmax in Sprague-Dawley rat at 250 mg/kg, po administered via gavage after 24 hrs using nanosuspension formulation by LC-MS/MS analysis. Format: ADME, organism-based. The settings on record: in vivo. Put shortly:
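Single oral gavage of a nanosuspension (API:polymer 4:1), diluted with vehicle on the dosing day, at 100, 250 or 500 mg/kg to male Sprague Dawley rats, 3 per dose. Plasma was sampled from 0.5 to 24 h.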

A short description of data set [2]: Drug level in Sprague-Dawley rat brain cerebellum at 0.03 mg/kg, iv after 5 min by LC-MS/MS analysis. The class given is ADME, organism-based. The settings on record: read-out: Drug uptake. Put shortly: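 Single i.v. dose of 0.03 mg/kg in 50% (w/v) PEG/water, pH 7.4; rats n=3 per group, killed at 5, 10, 30, 60 and 120 min. Cerebellum, cortex, striatum and hippocampus dissected, weighed and homogenized; drug quantified by LC-MS/MS and normalized to tissue weight. P<0.05 taken as significant versus cerebellum.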

Data set [3] can be described thus: Displacement of 3-[3H] 1-(azetidin-1-yl)-2-[6-(4-fluoro-3-methyl-phenyl)pyrrolo[3,2-b]pyridin-1-yl]ethanone from GluN1a/GluN2B receptor in […] measured after 2 hrs by liquid scintillation counting method. Format: tissue-based, Cortex.
Data set [4] is described as follows: Volume of distribution at steady state in dog at 0.1 mg/kg, iv by LC-MS/MS analysis. Conditions: in vivo, read-out: Vdss. The class given is ADME, organism-based, Canis lupus familiaris.
The nature of data set [5]: AUC (infinity) in mouse at 2.5 mg/kg, po by LC-MS/MS analysis. The class given is ADME, organism-based. Set-up: route oral, time infinity, dose 2.5 mg/kg. Conditions: in vivo.
A short description of data set [6]: Cmax in Sprague-Dawley rat at 500 mg/kg, po administered via gavage after 24 hrs using nanosuspension formulation by LC-MS/MS analysis. The class given is ADME, organism-based. Set-up: route oral, time 24 hrs, dose 500 mg/kg. Conditions: in vivo. The method in brief:
(§1)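 Single oral gavage dose to male Sprague Dawley rats, 3 per dose level. Vehicles were a standard suspension in 5% HPMC (125, 250, 500 or 1000 mg/kg) or a nanosuspension (API:polymer 4:1), with stock diluted in vehicle on the day of dosing (100, 250 or 500 mg/kg). Blood was sampled at time points from 0.5 to 24 h.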

Data set [7] is described as follows: Ratio of Cmax in Sprague-Dawley rat at 250 mg/kg, po administered via gavage after 24 hrs using nanosuspension formulation by LC-MS/MS analysis to EC70 for ex vivo receptor occupancy at GluN2B in po dosed Sprague-Dawley rat assessed as 3-[3H] 1-(azetidin-1-yl)-2-[6-(4-fluoro-3-methyl-phenyl)pyrrolo[3,2-b]pyridin-1-yl]-ethanone labelling. The class given is ADME, organism-based.

Data set [8] is described as follows: Half life in Sprague-Dawley rat at 0.5 mg/kg, iv or 2.5 mg/kg, po using 1:1 PEG-400/water formulation by LC-MS/MS analysis. The class given is ADME, organism-based. Conditions: in vivo. The method in brief:
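Rats dosed 0.5 mg/kg i.v. and 2.5 mg/kg p.o., n=3 ± SD. Default vehicle is 20% HP-β-CD; one PK set used 1:1 PEG400/water and another 30% SBE-β-CD.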

A short description of data set [9]: AUC (0 to 24 hrs) in Sprague-Dawley rat at 125 mg/kg, po administered via gavage after 24 hrs using HPMC formulation by LC-MS/MS analysis. Format: ADME, organism-based. Also noted: route oral, dose 125 mg/kg, time <=24. The settings on record: in vivo. The method in brief: as §1
Data set [10] in a line: Tmax in Sprague-Dawley rat at 2.5 mg/kg, po by LC-MS/MS analysis. The class given is ADME, organism-based. The settings on record: in vivo.
Data set [11] concerns the target T1, Cytochrome P450 3A4 (Homo sapiens, UniProt P08684). The data set is described as follows: Time-dependent inhibition of CYP3A4 in human liver microsomes at 10 uM using midazolam as substrate by LC-MS/MS analysis. Format: ADME. The method in brief:
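CYP3A4 time-dependent inhibition in human liver microsomes. The compound (0.4 to 10 μM) was tested with and without 30 min preincubation. IC50 was taken from percent activity remaining versus vehicle, averaged over two independent experiments. A >2-fold IC50 shift after preincubation was the threshold for time-dependent inhibition.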
(Liver microsomes are a subcellular fraction often used to study metabolism.)

Data set [12] concerns the target T2, Nuclear receptor subfamily 1 group I member 2 (Homo sapiens, UniProt O75469).
T2 sequence (O75469 whole entry): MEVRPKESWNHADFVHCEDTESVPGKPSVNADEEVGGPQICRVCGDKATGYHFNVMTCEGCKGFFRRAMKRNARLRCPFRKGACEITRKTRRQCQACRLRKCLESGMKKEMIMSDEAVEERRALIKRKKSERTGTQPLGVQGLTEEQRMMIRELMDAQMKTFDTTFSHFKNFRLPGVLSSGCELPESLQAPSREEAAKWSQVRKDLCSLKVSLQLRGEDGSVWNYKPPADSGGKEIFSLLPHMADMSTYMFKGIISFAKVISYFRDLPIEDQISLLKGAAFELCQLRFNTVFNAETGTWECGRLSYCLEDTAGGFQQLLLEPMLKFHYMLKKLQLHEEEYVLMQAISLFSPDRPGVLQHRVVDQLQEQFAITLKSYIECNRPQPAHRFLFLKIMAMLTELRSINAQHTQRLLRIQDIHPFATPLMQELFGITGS
The data set is described as follows: Activation of human PXR expressed in human DPX2 cells assessed as induction of CYP3A by luciferase reporter gene assay relative to control. The class given is ADME, cell-based. Put shortly: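 Luciferase reporter lines were used. DPX2 is HepG2 carrying human PXR plus a CYP3A4 promoter-luciferase construct. 1A2-DRE carries human AhR plus a CYP1A2 promoter with 3 DRE copies. Luminescence was read with ONE-Glo. Activation was expressed relative to rifampicin (PXR) or omeprazole (AhR).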
(In a reporter assay the amount or activity of a reporter protein is the signal.)

In data set [13] the target is T1, Cytochrome P450 3A4. As to the kind of experiment: Inhibition of CYP3A4 in human liver microsomes using testosterone as substrate measured after 15 mins by LC-MS/MS analysis. Format: ADME. Put shortly:
(§2)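 Human liver microsomes incubated with isoform-specific probe substrates and the test compound at concentrations up to 20 µM. IC50 derived from inhibition of metabolite formation; mean of two independent experiments, with known specific inhibitors as positive controls.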

Data set [14] in a line: Displacement of 3-[3H] 1-(azetidin-1-yl)-2-[6-(4-fluoro-3-methyl-phenyl)pyrrolo[3,2-b]pyridin-1-yl]ethanone from GluN1a/GluN2B receptor in rat cortex membranes measured after 2 hrs by liquid scintillation counting method. Format: cell membranes. Put shortly:
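Rat adult cortex was homogenized in 50 mM Tris pH 7.4, and membranes were washed by centrifugation. Membranes were incubated with the [3H] pyrrolopyridine tracer and test compound for 2 h at room temperature with shaking. Non-specific binding was defined with 10 µM CP-101,606. Bound tracer was separated by filtration on PEI-soaked GF/B filters and counted by liquid scintillation. Ki was obtained from a competition fit using tracer Kd; three independent runs in duplicate.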

Data set [15] is described as follows: Solubility of compound in phosphate buffer at pH 7 measured after 3 days. Format: physicochemical. Conditions: time 3 day. Put shortly: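 Solubility in aqueous buffer at pH 2 and pH 7, and in simulated gastric and intestinal fluids.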
Data set [16] is described as follows: AUC (0 to 24 hrs) in Sprague-Dawley rat at 100 mg/kg, po administered via gavage after 24 hrs using nanosuspension formulation by LC-MS/MS analysis. The class given is ADME, organism-based. Also noted: route oral, dose 100 mg/kg, time <=24. The settings on record: in vivo. Put shortly: as §1
Data set [17] deals with T1, Cytochrome P450 3A4. The data set is described as follows: Inhibition of CYP3A4 in human liver microsomes using midazolam as substrate measured after 15 mins by LC-MS/MS analysis. The class given is ADME. Put shortly: as §2
Data set [18] is described as follows: Cmax in Sprague-Dawley rat at 0.5 mg/kg, iv or 2.5 mg/kg, po using 1:1 PEG-400/water formulation by LC-MS/MS analysis. Format: ADME, organism-based. Also noted: dose 2.5 mg/kg. The settings on record: in vivo. Put shortly: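 Rat IV/PO PK at 0.5 mg/kg IV and 2.5 mg/kg PO, dosed in 1:1 PEG400/water, n=3.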
Data set [19] can be described thus: AUC (0 to 24 hrs) in Sprague-Dawley rat at 500 mg/kg, po administered via gavage after 24 hrs using HPMC formulation by LC-MS/MS analysis. Format: ADME, organism-based. Also noted: route oral, dose 500 mg/kg, time <=24. The settings on record: in vivo. The method in brief:
as §1

T1 sequence (P08684 whole entry): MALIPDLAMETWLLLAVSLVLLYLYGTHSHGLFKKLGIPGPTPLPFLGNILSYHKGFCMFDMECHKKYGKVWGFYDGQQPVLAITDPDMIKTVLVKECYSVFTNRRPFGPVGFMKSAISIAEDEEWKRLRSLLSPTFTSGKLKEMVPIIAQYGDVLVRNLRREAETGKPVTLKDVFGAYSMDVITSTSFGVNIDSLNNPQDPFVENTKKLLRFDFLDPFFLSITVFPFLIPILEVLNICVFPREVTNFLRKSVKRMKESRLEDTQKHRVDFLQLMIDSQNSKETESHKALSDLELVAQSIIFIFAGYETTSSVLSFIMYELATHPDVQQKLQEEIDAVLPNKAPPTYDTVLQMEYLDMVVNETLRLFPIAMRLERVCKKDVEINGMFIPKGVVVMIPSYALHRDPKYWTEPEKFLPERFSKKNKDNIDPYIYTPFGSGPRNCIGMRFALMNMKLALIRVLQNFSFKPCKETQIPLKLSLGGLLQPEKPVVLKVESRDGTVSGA

For `Cn1c(=O)n(CC(=O)N2CCC2)c2cc(-c3ccc(C(F)(F)F)s3)cnc21`, the Tmax stood at 2.7 h in [1] and 1.3 h in [10]. The concentration at 5 min in data set [2] came to 0.0193 µg/mL. The Ki in data set [3] amounted to 0.015 µM; in data set [14] it was 0.016 µM. Also, the Vd in data set [4] came to 0.8 L/kg. In addition, the AUC(0-inf) in [5] stood at 0.539 µg·h/mL. Besides, the figures for the Cmax in data set [6] and in data set [18] were 18.3 µg/mL and 0.479 µg/mL, respectively. Besides, the Ratio in data set [7] turned out to be 17. Further, the half-life in [8] was 0.8 h. Besides, the AUC(0-t) turned out to be 22.8 µg·h/mL in [9], 51.9 µg·h/mL in [16] and 22.5 µg·h/mL in data set [19]. The TDI entry in data set [11] was “Not Active”. Further, the Activity in data set [12] is under 20%. For the same compound, the IC50 in [13] and in data set [17] was over 50 µM in each case. This compound also had a solubility at 72 h in data set [15] of under 4 µM.
